Experiments:
[1] = molecular target: T1, 5-hydroxytryptamine receptor 1F (Homo sapiens, UniProt P30939); experiment: In vitro binding affinity for human 5-hydroxytryptamine 1F receptor
T1 sequence (P30939 whole entry): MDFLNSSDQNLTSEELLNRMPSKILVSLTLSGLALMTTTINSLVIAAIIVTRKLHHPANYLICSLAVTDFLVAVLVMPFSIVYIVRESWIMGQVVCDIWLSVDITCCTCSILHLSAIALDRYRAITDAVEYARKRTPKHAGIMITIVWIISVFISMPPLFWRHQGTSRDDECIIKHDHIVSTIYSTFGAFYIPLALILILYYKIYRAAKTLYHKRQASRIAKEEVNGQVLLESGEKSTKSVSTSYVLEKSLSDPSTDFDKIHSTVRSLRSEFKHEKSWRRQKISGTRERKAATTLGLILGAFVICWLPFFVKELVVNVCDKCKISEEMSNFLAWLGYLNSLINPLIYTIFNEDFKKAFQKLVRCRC
In short: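 Radioligand binding in cell lines expressing the human 5-HT receptor; Ki reported as mean of three or more experiments with SEM.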

[2] = molecular target: Serotonin (5-HT) receptor (Homo sapiens) (UniProt P30939+P41595+Q13639+P28222+P46098+P08908+P28221+P28223+P28335+P28566+P34969+P50406+P47898+A5X5Y0+O95264+Q70Z44+Q8WXA8); experiment: Maximum stimulation of [35S]GTP-gamma-S, binding expressed relative to the maximal effect of 5-hydroxytryptamine; assay type: functional
In short: (§1)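 [35S]GTP-γ-S binding stimulated in mouse LM(tk-) cells expressing human 5-HT1F receptor; means of at least two separate experiments, each run in triplicate, with SEM.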

[3] = molecular target: T1, 5-hydroxytryptamine receptor 1F; experiment: Concentration required for stimulation of [35S]GTP-gamma-S, binding in mouse LM(tk-1) cells expressing the human 5-hydroxytryptamine 1F receptor; assay type: functional, cell-based; in short: as §1
[4] = Ratio of the Ki value for human 5-HT1A receptor versus human 5-HT1F receptor
In short: (§2)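 Selectivity ratio: Ki at human 5-HT1A, 5-HT1B or 5-HT1D receptor divided by Ki at human 5-HT1F receptor. Each Ki from radioligand binding in cell lines expressing the relevant human receptor, derived from two or more experiments.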

[5] = Ratio of the Ki value for human 5-HT1B receptor versus human 5-HT1F receptor; in short: as §2
[6] = Ratio of the Ki value for human 5-HT1D receptor versus human 5-HT1F receptor; in short: as §2

Row | Compound | Ki [1] [nM] | Emax [2] [%] | EC50 [3] [nM] | Selectivity ratio [4] | Selectivity ratio [5] | Selectivity ratio [6]
1 | CN1CCC(c2coc3ccc(NC(=O)c4c(F)cc(F)cc4F)nc23)CC1 | 2.3 | 87 | 91.7 | 57 | 181 | 62
2 | CN1CCC(c2c[nH]c3ccc(NC(=O)c4ccc(F)cc4)cc23)CC1 | 1.6 | – | – | 7 | 85 | 86
3 | CN1CCC(c2c[nH]c3ccc(NC(=O)c4ccc(F)cc4)nc23)CC1 | – | – | – | 7.3 | 160 | 960
4 | CN1CCC(c2coc3ccc(NC(=O)c4ccc(F)cc4Cl)nc23)CC1 | 3 | 92 | 27.7 | 47 | 177 | 165
5 | CN1CCC(c2coc3ccc(NC(=O)c4c(F)cccc4Cl)nc23)CC1 | 2.9 | 87 | 68.7 | 103 | 164 | 31
6 | Cc1[nH]c2ccc(NC(=O)c3ccc(F)cc3)cc2c1CCN(C)C | 8.2 | – | – | 32 | 130 | 200
7 | Cc1oc2ccc(NC(=O)c3ccc(F)cc3)nc2c1CCN(C)C | 13.5 | – | – | 65 | 42 | 19
8 | CN1CCC(c2coc3ccc(NC(=O)c4ccc(F)cc4)nc23)CC1 | 3.1 | 88 | 66 | 134 | > 1000 | > 1000
